Converted amounts (≈) assume the structure as drawn. The source made the active and inactive calls. The rule behind the calls is not given here.
Tests used:
Staphylococcus aureus [1] = assay: Antimicrobial activity against constitutively erythromycin resistant and methicillin resistant Staphylococcus aureus PU20 expressing c-ermC incubated in CAMHB medium for 20 hrs by two-fold microbroth dilution method; assay type: functional; details: PU20, 20 h
How it was run: (§1)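 Purified fresh Staphylococcus isolate at about 5×10^5 CFU/ml final in CAMHB, 35 °C for 20 h. Each run included ATCC strains and reference antibiotics as QC, plus an antibiotic-free growth control.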

Streptococcus pyogenes [2] = assay: Bactericidal activity against inducibly erythromycin resistant Streptococcus pyogenes 01-968 expressing i-ermA assessed as reduction in colony formation incubated in CAMHB medium for 20 to 24 hrs followed by 24 hrs subculturing in the medium without test compound; assay type: functional
Streptococcus pneumoniae [3] = assay: Antimicrobial activity against mef-encoded erythromycin resistant Streptococcus pneumoniae PU09 incubated in CAMHB medium for 20 to 24 hrs by two-fold microbroth dilution method; assay type: functional
Streptococcus pyogenes [4] = assay: Ratio of MBC to MIC for inducibly erythromycin resistant Streptococcus pyogenes 01-968 expressing i-ermA; assay type: functional
Staphylococcus aureus [5] = assay: Bactericidal activity against inducibly erythromycin-resistant and methicillin resistant Staphylococcus aureus PU32 expressing i-ermA assessed as reduction in colony formation incubated in CAMHB medium for 20 hrs followed by 24 hrs subculturing in the medium without test compound; assay type: functional
Moraxella catarrhalis [6] = assay: Bactericidal activity against erythromycin-susceptible Moraxella catarrhalis 13L332 assessed as reduction in colony formation incubated in CAMHB medium for 20 hrs followed by 24 hrs subculturing in the medium without test compound; assay type: functional
Streptococcus pneumoniae [7] = assay: Ratio of MBC to MIC for erythromycin-susceptible Streptococcus pneumoniae ATCC 49619; assay type: functional
Staphylococcus aureus [8] = assay: Ratio of MBC to MIC for constitutively erythromycin resistant and methicillin-resistant Staphylococcus aureus PU20 expressing c-ermC; assay type: functional
Moraxella catarrhalis [9] = assay: Antimicrobial activity against erythromycin-susceptible Moraxella catarrhalis 13L332 incubated in CAMHB medium for 20 hrs by two-fold microbroth dilution method; assay type: functional; details: 13L332, 20 h
How it was run: (§2)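 Clinical isolates and ATCC strains, purified by plate activation and used fresh; inoculum about 5×10^5 CFU/ml final. Grown in CAMHB at 35 °C for 20 h.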

Streptococcus pneumoniae [10] = assay: Bactericidal activity against erythromycin-susceptible Streptococcus pneumoniae ATCC 49619 assessed as reduction in colony formation incubated in CAMHB medium for 20 to 24 hrs followed by 24 hrs subculturing in the medium without test compound; assay type: functional
Staphylococcus aureus [11] = assay: Bactericidal activity against constitutively erythromycin resistant and methicillin-resistant Staphylococcus aureus PU20 expressing c-ermC assessed as reduction in colony formation incubated in CAMHB medium for 20 hrs followed by 24 hrs subculturing in the medium without test compound; assay type: functional
Streptococcus pneumoniae [12] = assay: Antimicrobial activity against erythromycin-susceptible Streptococcus pneumoniae ATCC 49619 incubated in CAMHB medium for 20 to 24 hrs by two-fold microbroth dilution method; assay type: functional
Streptococcus pneumoniae [13] = assay: Bactericidal activity against mef-encoded erythromycin resistant Streptococcus pneumoniae PU09 assessed as reduction in colony formation incubated in CAMHB medium for 20 to 24 hrs followed by 24 hrs subculturing in the medium without test compound; assay type: functional
Moraxella catarrhalis [14] = assay: Ratio of MBC to MIC for erythromycin-susceptible Moraxella catarrhalis 13L332; assay type: functional
Streptococcus pyogenes [15] = assay: Antimicrobial activity against inducibly erythromycin resistant Streptococcus pyogenes 01-968 expressing i-ermA incubated in CAMHB medium for 20 to 24 hrs by two-fold microbroth dilution method; assay type: functional
Staphylococcus aureus [16] = assay: Antimicrobial activity against inducibly erythromycin-resistant and methicillin resistant Staphylococcus aureus PU32 expressing i-ermA incubated in CAMHB medium for 20 hrs by two-fold microbroth dilution method; assay type: functional; details: PU32, 20 h; how it was run: as §1
Staphylococcus aureus [17] = assay: Antimicrobial activity against erythromycin-susceptible Staphylococcus aureus ATCC 29213 incubated in CAMHB medium for 20 hrs by two-fold microbroth dilution method; assay type: functional; details: ATCC 29213, 20 h; how it was run: as §2
[18] = system: Staphylococcus epidermidis; assay: Antimicrobial activity against Staphylococcus epidermidis E1 incubated in CAMHB medium for 20 hrs by two-fold microbroth dilution method; assay type: functional; details: E1, 20 h; how it was run: as §2
Streptococcus pneumoniae [19] = assay: Bactericidal activity against erythromycin-susceptible Streptococcus pneumoniae ATCC 49619 assessed as log reduction in bacterial CFU at 1 to 16XMIC incubated for 1 to 24 hrs by broth dilution method; assay type: functional
How it was run: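 Samples taken at 1, 2, 4, 6, 8, 12, 24 h, diluted and plated, colonies counted after 20-24 h at 35 °C; log CFU plotted against time. Detection limit 300 CFU/mL.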

Streptococcus pneumoniae [20] = assay: Ratio of MBC to MIC for mef-encoded erythromycin resistant Streptococcus pneumoniae PU09; assay type: functional
Streptococcus pneumoniae [21] = assay: Antimicrobial activity against constitutively erythromycin resistant Streptococcus pneumoniae PU27 expressing c-erm incubated in CAMHB medium for 20 to 24 hrs by two-fold microbroth dilution method; assay type: functional
How it was run: (§3)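 Purified fresh Streptococcus isolate at about 5×10^5 CFU/ml final in CAMHB with 5% horse serum, 35 °C for 20–24 h. […] Each run included ATCC strains and reference antibiotics as QC, plus an antibiotic-free growth control.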

Streptococcus pneumoniae [22] = assay: Bactericidal activity against mef-encoded erythromycin resistant Streptococcus pneumoniae PU09 at 1 to 16xMIC incubated for 1 to 24 hrs by broth dilution method; assay type: functional, organism-based
How it was run: (§4)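 Samples were taken at 1, 2, 4, 6, 8, 12 and 24 h, diluted and subcultured at 35 °C for 20–24 h. Colonies were counted and log CFU plotted against time; detection limit 300 CFU/mL.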

Staphylococcus aureus [23] = assay: Ratio of MBC to MIC for inducibly erythromycin-resistant and methicillin resistant Staphylococcus aureus PU32 expressing i-ermA; assay type: functional
Staphylococcus aureus [24] = assay: Antimicrobial activity against constitutively erythromycin resistant Staphylococcus aureus PU20 expressing c-ermC incubated in CAMHB medium for 20 hrs by two-fold microbroth dilution method; assay type: functional; details: PU20, 20 h
How it was run: (§5)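 Purified fresh Staphylococcus isolate at about 5×10^5 CFU/ml final in CAMHB, 35 °C for 20 h. […] Each run included ATCC strains and reference antibiotics as QC, plus an antibiotic-free growth control.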

Streptococcus pyogenes [25] = assay: Bactericidal activity against inducibly erythromycin resistant Streptococcus pyogenes 01-968 expressing i-ermA at 1XMIC incubated for 24 hrs by broth dilution method; assay type: functional, organism-based; how it was run: as §4
Streptococcus pyogenes [26] = assay: Bactericidal activity against inducibly erythromycin resistant Streptococcus pyogenes 01-968 expressing i-ermA at 1XMIC incubated for 12 hrs by broth dilution method; assay type: functional, organism-based; how it was run: as §4
Staphylococcus aureus [27] = assay: Antimicrobial activity against inducibly erythromycin-resistant Staphylococcus aureus PU32 expressing i-ermA incubated in CAMHB medium for 20 hrs by two-fold microbroth dilution method; assay type: functional; details: PU32, 20 h; how it was run: as §5
Streptococcus pyogenes [28] = assay: Antimicrobial activity against constitutively erythromycin resistant Streptococcus pyogenes A2 expressing c-erm incubated in CAMHB medium for 20 to 24 hrs by two-fold microbroth dilution method; assay type: functional; how it was run: as §3
Staphylococcus aureus [29] = assay: Antimicrobial activity against inducibly erythromycin resistant Staphylococcus aureus PU64 expressing i-ermA incubated in CAMHB medium for 20 hrs by two-fold microbroth dilution method; assay type: functional; details: PU64, 20 h; how it was run: as §5
Streptococcus pyogenes [30] = assay: Antimicrobial activity against erythromycin-susceptible Streptococcus pyogenes A3 incubated in CAMHB medium for 20 to 24 hrs by two-fold microbroth dilution method; assay type: functional

Row | SMILES | MIC (Staphylococcus aureus [1]) [µg/mL] | MBC (Streptococcus pyogenes [2]) [µg/mL] | MIC (Streptococcus pneumoniae [3]) [µg/mL] | Ratio (Streptococcus pyogenes [4]) | MBC (Staphylococcus aureus [5]) [µg/mL] | MBC (Moraxella catarrhalis [6]) [µg/mL] | Ratio (Streptococcus pneumoniae [7]) | Ratio (Staphylococcus aureus [8]) | MIC (Moraxella catarrhalis [9]) [µg/mL] | MBC (Streptococcus pneumoniae [10]) [µg/mL] | MBC (Staphylococcus aureus [11]) [µg/mL] | MIC (Streptococcus pneumoniae [12]) [µg/mL] | MBC (Streptococcus pneumoniae [13]) [µg/mL] | Ratio (Moraxella catarrhalis [14]) | MIC (Streptococcus pyogenes [15]) [µg/mL] | MIC (Staphylococcus aureus [16]) [µg/mL] | Ratio (Streptococcus pneumoniae [20]) | other results
1 | CC[C@H]1OC(=O)[C@H](C)[C@@H](OCC#Cc2ccc(C(=O)c3ccccc3)s2)[C@H](C)[C@@H](O[C@@H]2O[C@H](C)C[C@H](N(C)C)[C@H]2O)[C@](C)(OC)C[C@@H](C)/C(=N\OC)[C@H](C)[C@H]2OC(=O)O[C@@]21C | 32 (≈ 36.8 µM) | 8 (≈ 9.21 µM) | 4 (≈ 4.6 µM) | 2 | > 256 | 16 (≈ 18.4 µM) | 2 | >8 | 8 (≈ 9.21 µM) | 16 (≈ 18.4 µM) | > 256 | 8 (≈ 9.21 µM) | 8 (≈ 9.21 µM) | 2 | 4 (≈ 4.6 µM) | > 256 |  | 
2 | CC[C@H]1OC(=O)[C@H](C)C(=O)[C@H](C)[C@@H](O[C@@H]2O[C@H](C)C[C@H](N(C)C)[C@H]2O)[C@](C)(OC)C[C@@H](C)C(=O)[C@H](C)[C@H]2N(CCCCn3cnc(-c4cccnc4)c3)C(=O)O[C@]12C [TELITHROMYCIN] | > 256 | 0.13 to 0.5 (≈ 0.16 to 0.616 µM) | 0.25 to 1 (≈ 0.308 to 1.23 µM) | 4 - 8 | 1 to 2 (≈ 1.23 to 2.46 µM) | 0.5 (≈ 0.616 µM) | 1 - 4 |  | 0.125 (≈ 0.154 µM) | 0.031 to 0.125 (≈ 0.0382 to 0.154 µM) | > 256 |  | 1 to 4 (≈ 1.23 to 4.93 µM) | 4 | 0.031 to 0.062 (≈ 0.0382 to 0.0764 µM) | 0.25 (≈ 0.308 µM) | 4 - 8 | MIC (Staphylococcus aureus [17]): 0.125 µg/mL (≈ 0.154 µM); MIC [18]: 0.125 µg/mL (≈ 0.154 µM); Activity (Streptococcus pneumoniae [19]): 3 log10CFU; MIC (Streptococcus pneumoniae [21]): ≤ 0.032 µg/mL; Activity (Streptococcus pneumoniae [22]): Active; Ratio (Staphylococcus aureus [23]): >=4 - 8; MIC (Staphylococcus aureus [24]): > 256 µg/mL; Activity (Streptococcus pyogenes [25]): inactive; Activity (Streptococcus pyogenes [26]): Active; MIC (Staphylococcus aureus [27]): 0.125 µg/mL (≈ 0.154 µM); MIC (Streptococcus pyogenes [28]): 32 µg/mL (≈ 39.4 µM); MIC (Staphylococcus aureus [29]): 0.125 µg/mL (≈ 0.154 µM); MIC (Streptococcus pyogenes [30]): ≤ 0.032 µg/mL
3 | CC[C@H]1OC(=O)[C@H](C)[C@@H](OCC#Cc2ccc(-c3ccccn3)s2)[C@H](C)[C@@H](O[C@@H]2O[C@H](C)C[C@H](N(C)C)[C@H]2O)[C@](C)(OC)C[C@@H](C)/C(=N\OC)[C@H](C)[C@H]2OC(=O)O[C@@]21C | 256 (≈ 304 µM) | 64 (≈ 76 µM) | 8 (≈ 9.5 µM) | 8 | > 256 | 8 (≈ 9.5 µM) | 4 | 1 | 4 (≈ 4.75 µM) | 16 (≈ 19 µM) | 256 (≈ 304 µM) | 4 (≈ 4.75 µM) | 16 (≈ 19 µM) | 2 | 8 (≈ 9.5 µM) | > 256 | 2 | 
4 | CC[C@H]1OC(=O)[C@H](C)[C@@H](OCC#Cc2ccc(OCc3ccccc3)cc2)[C@H](C)[C@@H](O[C@@H]2O[C@H](C)C[C@H](N(C)C)[C@H]2O)[C@](C)(OC)C[C@@H](C)/C(=N\OC)[C@H](C)[C@H]2OC(=O)O[C@@]21C | 32 (≈ 37 µM) | 8 (≈ 9.25 µM) | 8 (≈ 9.25 µM) | 2 | > 256 | 8 (≈ 9.25 µM) | 4 | 8 | 8 (≈ 9.25 µM) | 32 (≈ 37 µM) | 256 (≈ 296 µM) | 8 (≈ 9.25 µM) | 16 (≈ 18.5 µM) | 1 | 4 (≈ 4.62 µM) | > 256 | 2 | 
